Where a SMILES comes first, the peptide text is derived from it. [ ]: non-standard residue; d: D form.
Key:
M2 macrophages = format: cell-based; conditions: 2 h
macrophages = assay: M2pep sequence specificity of macrophage toxicity; format: cell-based, murine; conditions: peptides partially dimerized in solution; Fig. S3, linkers Fig. S4
M1 macrophages = assay: Cell viability during binding study; format: cell-based, murine; conditions: 20 min on ice, PI staining; up to 50 µM; Fig. 1B
Procedure, shortened: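 Bone-marrow cells cultured 7 d in RPMI 1640 with 20% horse serum, 1% antibiotic-antimycotic and 20 ng/mL M-CSF, then activated 2 d with 25 ng/mL IFN-γ plus 100 ng/mL LPS. Cells were plated at 50,000/well and given biotinylated peptide in PBS/1% BSA on ice. After washing they were given streptavidin-FITC for 15 min on ice. Dead cells were scored by PI flow cytometry. Triplicates, three independent experiments.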

Row | Compound | macrophage toxicity (macrophages) | further results
1 | CC(C)C[C@@H](NC(=O)[C@@H](CCCCN)NC(=O)[C@H](CO)NC(=O)CNC(=O)CNC(=O)CNC(=O)[C@H](Cc1ccc(O)cc1)NC(=O)[C@H](Cc1c[nH]c2ccccc12)NC(=O)[C@H](Cc1c[nH]c2ccccc12)NC(=O)[C@H](CCCCN)NC(=O)[C@@H](NC(=O)CNC(=O)[C@H](Cc1c[nH]c2ccccc12)NC(=O)[C@@H]1CCCN1C(=O)[C@H](CC(=O)O)NC(=O)[C@H](CCC(N)=O)NC(=O)[C@H](CCC(=O)O)NC(=O)[C@@H](N)Cc1ccc(O)cc1)C(C)C)C(=O)N[C@H](C)C(=O)N[C@H](CCCCN)C(=O)N[C@H](CC(C)C)C(=O)N[C@H](C)C(=O)N[C@H](CCCCN)C(=O)N[C@H](CCCCN)C(=O)N[C@H](CC(C)C)C(=O)N[C@H](C)C(=O)N[C@H](CCCCN)C(=O)N[C@H](CC(C)C)C(=O)N[C@H](C)C(=O)N[C@H](CCCCN)C(N)=O [M2pepKLA] (H-YEQDPWGVKWWYGGGS[dK][dL][dA][dK][dL][dA][dK][dK][dL][dA][dK][dL][dA][dK]-NH2) | – | EC50 (M2 macrophages): 4.29 µM
2 | WEDYQWPVYKGWGGGSKKKC [scrambled M2pepKKKC, reference compound] | toxicity was only observed in the M2pepKKKC-treated samples | –
3 | YEQDPWGVKWWYGGGSKKKBiotin [M2pepBiotin] | – | toxicity to M1 macrophages during binding study (M1 macrophages): no toxicity to either cell type
4 | YEQDPWGVKWWYGGGSKKKC [M2pepKKKC] | toxicity was only observed in the M2pepKKKC-treated samples | –
